The values that follow come from ChEMBL document CHEMBL3286260, “Guanidine-based α2-adrenoceptor ligands: Towards selective antagonist activity” (Eur J Med Chem, 2014).

In assay [1] the target is T1, Alpha-2A adrenergic receptor (Homo sapiens, UniProt P08913).
T1 sequence (P08913 whole entry): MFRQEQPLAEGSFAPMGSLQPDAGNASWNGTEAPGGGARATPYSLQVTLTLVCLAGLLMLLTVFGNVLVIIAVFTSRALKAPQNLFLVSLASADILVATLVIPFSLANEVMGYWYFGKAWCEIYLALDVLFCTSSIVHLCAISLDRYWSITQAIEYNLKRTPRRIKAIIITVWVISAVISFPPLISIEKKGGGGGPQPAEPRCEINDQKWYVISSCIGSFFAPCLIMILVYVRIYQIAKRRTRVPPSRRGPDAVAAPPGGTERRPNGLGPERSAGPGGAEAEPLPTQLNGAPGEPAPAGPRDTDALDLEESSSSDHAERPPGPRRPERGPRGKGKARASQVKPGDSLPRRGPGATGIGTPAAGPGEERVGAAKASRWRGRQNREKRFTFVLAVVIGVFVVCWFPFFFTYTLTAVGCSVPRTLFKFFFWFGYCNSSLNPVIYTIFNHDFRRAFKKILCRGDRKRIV
Briefly: Displacement of [3H]RX821002 from alpha2-adrenergic receptor in prefrontal cortex of human brain after 30 mins by liquid scintillation spectrometric analysis. The format is tissue-based. (Displacement assays read how much labelled ligand stays bound in the presence of the test substance.)

Assay [2] concerns the target T2, Alpha-2A adrenergic receptor (Homo sapiens) (UniProt P08913).
T2 sequence (whole entry): T1 sequence (P08913 whole entry)
Briefly: Antagonist activity at alpha2-adrenergic receptor in prefrontal cortex of human brain assessed as effect on [35S]GTPgammaS binding after 120 mins by liquid scintillation spectrometric analysis. The format is functional, tissue-based. A general note: GTPγS is a poorly hydrolysed GTP analogue; its binding reports G protein activation.

Assay [3] deals with T2, Alpha-2A adrenergic receptor (Homo sapiens). In words: Antagonist activity at alpha2-adrenergic receptor in prefrontal cortex of human brain assessed as increase in UK14304 EC50 for [35S]GTPgammaS binding after 120 mins by liquid scintillation spectrometric analysis. The assay is classed as functional, tissue-based. The method, boiled down: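 Same [35S]GTPγS membrane assay (120 min, 30 °C, 0.5 nM radioligand, Mg/Na/GDP buffer pH 7.4). UK14304 concentration–response curves (10^-13 to 10^-4 M) run with or without test compound at 10^-5 M. Shift in agonist EC50 taken as the measure of antagonism. Bound label counted by liquid scintillation.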

Activity calls are given as the source filed them. No cut-off for these calls is given here.

For orientation: Ki means the equilibrium dissociation constant of an inhibitor or competing ligand from its target. Read a low Ki as a stronger hold on the target. As for `CCOc1ccc(/N=C(/N)NCc2ccco2)cc1`, the Ki in assay [1] is 1.48 µM. The outcome in assay [2] was Active. In assay [1], `COC1(C2=NCCN2)COc2ccccc2O1` (centres undefined) had a Ki of 0.00191 µM. Still for that read-out and setting: then `CN(C)c1ccc(/N=C2/NCC(c3ccco3)N2)cc1` (centres undefined), with 1.32 µM. With `CCCNC(=N)Nc1ccc(NCC)cc1`, the Ki in assay [1] was 8.32 µM. On to `CN(C)c1ccc(NC(=N)NCCO)cc1`, for which the Ki in assay [1] was 1.86 µM. Moreover, the outcome in assay [2] was Active. Regarding `c1coc(C2CN/C(=N/c3ccc4c(c3)CCCC4)N2)c1` (centres undefined), in assay [1], the Ki was 0.692 µM. Moreover, the result in assay [2] was Active. For the molecule `N=C(NCc1ccco1)Nc1ccc2c(c1)OCO2`, the affinity in assay [1], expressed as Ki, was 1.51 µM. Also, the outcome in assay [2] was Active.

In assay [1], `CCNc1ccc(NC(=N)NCCO)cc1` had a Ki of 18.6 µM. Take `CCOc1ccc(NC(=N)N)cc1`: affinity in assay [1] was put at a Ki of 0.141 µM. Besides, the result in assay [2] and in assay [3] was Active. `CCCNC(=N)Nc1ccc2c(c1)CCCC2`: the Ki in assay [1] was 0.676 µM. For the same molecule, in assay [2], the outcome was Active. Molecule `CC1CN/C(=N/c2ccc3c(c2)OCO3)N1` (centres undefined) had a Ki in assay [1] of 2.34 µM. In other words, the single-digit micromolar range.

Regarding `CCOc1ccc(/N=C2/NCC(c3ccco3)N2)cc1` (centres undefined), the Ki in assay [1] is 2.63 µM. Still for that read-out and setting: then `N=C(Nc1ccccc1)Nc1ccc2c(c1)OCO2`, with 4.37 µM; and `CCCNC(=N)Nc1ccc2c(c1)OCO2`, with 15.1 µM. As for `N=C(NCc1ccco1)Nc1ccc2c(c1)CCCC2`, the Ki in assay [1] is 0.513 µM. The outcome in assay [2] was Active.

`N=C(Nc1ccccc1)Nc1ccc2c(c1)CCCC2` showed a Ki in assay [1] of 0.263 µM. Also, the result in assay [2] and in assay [3] was Active. In assay [1], `CN(C)c1ccc(/N=C(/N)NCc2ccco2)cc1` showed an inhibition constant Ki of 0.214 µM. Also, the outcome in assay [2] and in assay [3] was Active. `CCNc1ccc(/N=C(/N)NCc2ccco2)cc1` had a Ki in assay [1] of 1.07 µM. In assay [2], the outcome was Active.

Turning to `CCCNC(=N)Nc1ccc(OCC)cc1`, in assay [1], the Ki is 4.27 µM. The result in assay [2] was Active.

Regarding `CCOc1ccc(NC(=N)Nc2ccccc2)cc1`, the Ki in assay [1] is 2.24 µM. Still for that read-out and setting: to `N=C(NCCO)Nc1ccc2c(c1)CCCC2` belongs 1.74 µM.

Molecule `CCCNC(=N)Nc1ccc(N(C)C)cc1` showed a Ki in assay [1] of 1.12 µM. Moreover, in assay [2], the result was Active. With `CC1CN/C(=N/c2ccc(N(C)C)cc2)N1` (centres undefined), in assay [1], the Ki is 3.31 µM. Same read-out and setting: then `c1coc(C2CN/C(=N/c3ccc4c(c3)OCO4)N2)c1` (centres undefined), with 1.7 µM; and `CCOc1ccc(/N=C2/NCC(C)N2)cc1` (centres undefined), with 14.1 µM. Still for that read-out and setting: to `CCNc1ccc(/N=C2/NCC(c3ccco3)N2)cc1` (centres undefined) belongs 2.19 µM; to `CCNc1ccc(/N=C2/NCC(C)N2)cc1` (centres undefined), 12.3 µM; to `CCOc1ccc(NC(=N)NCCO)cc1`, 19.1 µM.

For `CCNc1ccc(NC(=N)Nc2ccccc2)cc1`, in assay [1], the Ki was 4.9 µM. This Ki is about 3.9-fold lower than that of the molecule before. For `CN(C)c1ccc(NC(=N)Nc2ccccc2)cc1`, the affinity in assay [1], expressed as Ki, was 0.389 µM. Besides, the outcome in assay [2] and in assay [3] was Active.

The molecule `CCOc1ccc(N=C2NCCN2)cc1` showed a Ki in assay [1] of 0.0794 µM. Moreover, the outcome in assay [2] and in assay [3] was Active. With `N=C(NCCO)Nc1ccc2c(c1)OCO2`, the affinity in assay [1] corresponds to a Ki of 11.7 µM. Further, in assay [2], the outcome was Active. In the same order, the values of `CC1CN/C(=N/c2ccc3c(c2)CCCC3)N1` (centres undefined) are 1 µM and “Active”.
